Consider 7 molecules from article PMC6528641 (ChemistryOpen, 2019).

The target of one data set is AChE (Electrophorus electricus, UniProt O42275). As to the kind of experiment: AChE inhibitory assay. The data set is classed as biochemical, Electroporus electricus.
In a further data set the target is BuChE (Bos taurus, UniProt P32749). Description: BuChE inhibitory assay. The data set is classed as biochemical, bovine.
Data set [1] in a line: Neurotoxicity assay, cell viability by Neutral Red method. Format: cell-based, human. To be noted: human, SH-SY5Y neuroblastoma cells. The method in brief: (§1)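 SH-SY5Y cells (passages 18–23) in DMEM with 5% FBS were seeded at 2×10^4 cells/well and grown 24 h at 37 °C, 5% CO2. Test compound came from a 1×10−2 M DMSO stock, freshly diluted in medium, and was applied for 24 h. Controls were medium alone and 120 mM K+ (death). Cells were PBS-washed, given neutral red for 3 h at 37 °C, extracted 20 min with acidified ethanol, and read at A540.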

Data set [2] concerns human neuroblastoma SH‐SY5Y cells. Described as above. Format: cell-based. To be noted: SH‐SY5Y cells. The method in brief:
as §1

BuChE, sequence (P32749 29-602): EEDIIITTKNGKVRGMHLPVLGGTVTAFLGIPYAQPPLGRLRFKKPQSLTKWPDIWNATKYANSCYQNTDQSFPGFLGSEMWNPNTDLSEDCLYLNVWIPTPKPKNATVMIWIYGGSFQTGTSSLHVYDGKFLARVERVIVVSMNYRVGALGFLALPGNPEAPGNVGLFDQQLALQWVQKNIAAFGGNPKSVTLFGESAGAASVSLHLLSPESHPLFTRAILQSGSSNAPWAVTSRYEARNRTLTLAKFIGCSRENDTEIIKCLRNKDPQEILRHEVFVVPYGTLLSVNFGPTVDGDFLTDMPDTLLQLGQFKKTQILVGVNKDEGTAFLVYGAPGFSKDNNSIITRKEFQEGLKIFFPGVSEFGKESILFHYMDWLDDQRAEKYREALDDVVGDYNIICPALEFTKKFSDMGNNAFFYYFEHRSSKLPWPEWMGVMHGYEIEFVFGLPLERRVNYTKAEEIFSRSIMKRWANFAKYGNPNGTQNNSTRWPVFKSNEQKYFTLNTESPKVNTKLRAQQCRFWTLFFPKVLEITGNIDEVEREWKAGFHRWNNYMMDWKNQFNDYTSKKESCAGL
AChE, sequence (O42275 24-633): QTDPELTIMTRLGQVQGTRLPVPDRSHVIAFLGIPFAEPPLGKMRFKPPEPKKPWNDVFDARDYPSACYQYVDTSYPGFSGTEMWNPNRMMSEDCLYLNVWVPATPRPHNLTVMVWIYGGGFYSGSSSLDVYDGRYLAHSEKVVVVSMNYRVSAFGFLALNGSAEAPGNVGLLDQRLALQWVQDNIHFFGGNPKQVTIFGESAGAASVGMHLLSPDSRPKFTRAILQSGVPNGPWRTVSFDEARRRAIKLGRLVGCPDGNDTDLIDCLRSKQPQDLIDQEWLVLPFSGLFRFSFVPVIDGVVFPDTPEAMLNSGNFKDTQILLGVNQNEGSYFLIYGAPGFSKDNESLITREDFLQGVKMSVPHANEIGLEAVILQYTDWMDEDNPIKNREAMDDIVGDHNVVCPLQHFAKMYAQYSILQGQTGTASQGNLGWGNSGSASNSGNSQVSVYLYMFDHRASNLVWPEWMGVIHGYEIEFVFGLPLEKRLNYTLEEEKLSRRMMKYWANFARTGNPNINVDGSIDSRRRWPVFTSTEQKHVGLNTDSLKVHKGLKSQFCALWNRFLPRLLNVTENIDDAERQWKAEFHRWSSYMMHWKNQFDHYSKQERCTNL

The IC50 is the concentration that gives 50% inhibition. A lower IC50 goes with inhibition by little substance. Turning to `O=CNC1CC(c2ccccc2)Nc2c1ccc1cccnc21` (stereo not drawn) [4 a, N‐(2‐phenyl‐1,2,3,4‐tetrahydro‐1,10‐phenanthroline‐4‐yl) formamide], at AChE, the IC50 is above 500 µM.
As to `O=CNC1CC(c2ccccn2)Nc2c1ccc1cccnc21` (stereo not drawn) [4 b, N‐(2‐(pyridin‐2‐yl)‐1,2,3,4‐tetrahydro‐1,10‐phenanthroline‐4‐yl) formamide], the IC50 on AChE worked out at 143.66 ± 0.02 µM; against BuChE it was 152.99 ± 0.01 µM.
Consider `O=CNC1CC(c2cccnc2)Nc2c1ccc1cccnc21` (stereo not drawn) [4 c, N‐(2‐(pyridin‐3‐yl)‐1,2,3,4‐tetrahydro‐1,10‐phenanthroline‐4‐yl) formamide], for which inhibition against AChE was half-maximal at 140.2 ± 0.02 µM (IC50).
Usually viability stands for a read-out of living cells in per cent, often relative to untreated cells. At AChE, `O=CNC1CC(c2ccncc2)Nc2c1ccc1cccnc21` (stereo not drawn) [4 d, N‐(2‐(pyridin‐4‐yl)1,2,3,4‐tetrahydro‐1,10‐phenanthroline‐4‐yl) formamide] registered an IC50 of 63.63 ± 0.01 µM. This molecule came in with an IC50 against BuChE of 138.63 ± 0.01 µM. Also, in data set [1], the concentration for half-maximal inhibition (IC50) at 24 h is 5500 µM; the viability at 24 h, 10 µM stood at 132 ± 25.6%; the viability at 24 h, 1 mM was 102 ± 18.9%. In data set [2], the “Cytotoxicity (in words)” value is “non‐cytoxicity”.
With `COc1ccc(C2CC(NC=O)c3ccc4cccnc4c3N2)cc1` (stereo not drawn) [4 e, N‐(2‐(4‐methoxyphenyl)‐1,2,3,4‐tetrahydro‐1,10‐phenanthroline‐4‐yl) formamide], the half-inhibitory concentration (IC50) at AChE stood at 362.11 ± 0.03 µM. Moreover, in data set [1], the midpoint of inhibition, the IC50 at 24 h, lay at 3700 µM; the viability at 24 h, 10 µM worked out at 119 ± 6.4%; the viability at 24 h, 1 mM turned out to be 78.5 ± 12.5%.
At AChE, `O=CNC1CC(c2ccc([N+](=O)[O-])cc2)Nc2c1ccc1cccnc21` (stereo not drawn) [4 g, N‐(2‐(4‐nitrophenyl)‐1,2,3,4‐tetrahydro‐1,10‐phenanthroline‐4‐yl) formamide] came in with an IC50 of 96.52 ± 0.01 µM. In addition, in data set [1], it took 300 µM to reach half-maximal inhibition (IC50 at 24 h); the viability at 24 h, 10 µM was found to be 116 ± 5%; the viability at 24 h, 1 mM is 21.9 ± 3.9%. The “Cytotoxicity (in words)” value in data set [2] is “non‐cytoxicity”.
Turning to `Nc1cccc2cccnc12` [8‐amino‐quinoline, reference compound], the IC50 was 171.56 ± 0.01 µM on AChE and 195.08 ± 0.02 µM on BuChE.
